These entries were drawn from the full list.
PGC1a acetyl up: compounds raising PGC1a acetylation signal, primary screen, PGC1a modulator project, cell-based, U2OS, AlphaScreen, signal-increasing mode | overnight | activation, % at 15.6 µM | actives 0.21% (n = 350,000) | AID 651723, 2012;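 active = every replicate reaching activation of at least 50%, whatever the mean replicate activation; inconclusive = replicates that disagree or another doubt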;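 note: hits raise the AlphaScreen acetylation signal above neutral controls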
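System: flag-PGC1a/GCN5 U2OS cells / Input: 7000 cells/well / Compound: single test concentration per compound / Incubation: overnight compound treatment, 37 °C / Technique: AlphaScreen on lysates with anti-acetyl-lysine antibody, acceptor and donor beads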
Hep G6PC suppr: suppressors of forskolin-stimulated G6PC mRNA, dose response, PGC-1a acetylation activator project, cell-based, hepatocytes, RT-qPCR, cherry-picked samples; shares compounds with PGC1a acetyl up; primary mouse hepatocytes; G6PC suppression (normalized activity, % of positive control; higher = more suppression), % at 26 µM; 240 tested, under 10 active;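 active = dose curves showing G6PC suppression whose half-maximal dose is at most twice the top valid dose; inconclusive = flat curves with moderate negative activity, or unreliable fits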;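 note: G6PC expression relative to GAPDH housekeeping gene as delta delta Ct; 0% = median of neutral control wells and 100% = median of positive control wells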
PCK1 hep suppr: suppression of PCK1 mRNA in primary hepatocytes, dose response, PGC-1a acetylation activator project, cell-based, primary mouse hepatocytes, RT-qPCR, cherry-pick. 230 tested, under 10 active. forskolin-stimulated. shares compounds with PGC1a acetyl up. PCK1 expression decrease, unspecified at 26 µM;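 active = compounds lowering PCK1 expression whose fitted half-maximal concentration is at most twice the top tested dose; inconclusive = flat fit with moderate opposite-direction effect, or poor fit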;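 note: values are delta delta Ct of PCK1 relative to GAPDH; higher delta delta Ct means lower PCK1 expression so positive values indicate hits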
PGC1a hep suppr: suppression of PGC-1a mRNA in primary hepatocytes, dose response, PGC-1a acetylation activator project, cell-based, primary mouse hepatocytes, RT-qPCR, cherry-pick | shares compounds with PGC1a acetyl up | PGC-1a mRNA qPCR, forskolin; top dose 26 µM | max activity (PGC-1a expression decrease), % | 240 tested, under 10 active | AID 743467, 2014;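 active = compound lowering PGC-1a expression with fitted half-maximal concentration at most twice its top tested dose; inconclusive = flat curve with moderate opposite-direction effect, or poor fit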;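 note: 0% = neutral control wells median and 100% = positive control wells median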
* marks the source's active call; other numbers are inactive results; i = inactive; ? = inconclusive; / = no result shown; [ ] = another dose, or the depositor's remark.

SMILES	PGC1a acetyl up	Hep G6PC suppr	PCK1 hep suppr	PGC1a hep suppr
C[C@H]1CN([C@@H](C)CO)C(=O)c2cccc(NC(=O)c3cnccn3)c2O[C@H]1CN(C)Cc1ccc(C(=O)Nc2ccccc2N)cc1	202.6*	-38.6	-7.46	92.8
Cc1ccc2c(CN(Cc3ccccc3)Cc3ccccc3)cc(=O)oc2c1	?	/	62	75.4
CC(C)(C)NS(=O)(=O)c1ccc(-c2csnn2)s1	-60.6	/	/	/
CCOC(=O)/C(C#N)=C1/C(=O)N(Cc2ccccc2)c2ccccc21	-72.9	/	/	/
CCN(CC)c1ccc(NC2=C(Cl)C(=O)c3ccccc3C2=O)cc1	-68.0	/	/	/
COc1ccc(C(=O)C(CN2CCOCC2)c2ccccc2)cc1F (stereo not drawn)	-114.0	/	/	/
COc1ccc(S(=O)(=O)N(C)C[C@H]2Oc3cc(C4=CCCC4)ccc3S(=O)(=O)N([C@H](C)CO)C[C@@H]2C)cc1	-51.1	/	/	/
CCOc1ccc(S(=O)(=O)N(C)c2ccc(OCC(=O)N3c4ccc(C)cc4C4CN(C)CCC43)cc2)cc1 (stereo not drawn)	-75.1	/	/	/
O=C1C(Cl)=C(N2CCOCC2)C(=O)N1CCc1ccccc1	-42.4	/	/	/
CC(C)Oc1ccc2nnnn2n1	-49.0	/	/	/
COc1ccc(Br)cc1CNc1ccccc1	-40.4	10.5	50	27.5
O=C(NCC1CC1)Nc1ccccc1F	-82.8	/	/	/
CN(Cc1c(F)cccc1Cl)c1nnnn1-c1ccccc1	-46.7	/	/	/
CC(C)NC(=O)Nc1ccc2c(c1)C(=O)N([C@H](C)CO)C[C@@H](C)[C@H](CN(C)S(=O)(=O)c1ccccc1)OCCCC[C@@H](C)O2	-44.1	/	/	/
CC1C(=O)C(C)(C)C(=O)OC1c1ccccc1 (stereo not drawn)	-49.0	/	/	/
COc1ccccc1C(=O)Nc1ccc2c(c1)C(=O)N(C)C[C@H](OC)[C@H](C)CN(CC1CC1)[C@@H](C)CO2	-52.1	/	/	/
O=C(Cc1ccccn1)NCC[C@H]1CC[C@H](NC(=O)Nc2ccc(C(F)(F)F)cc2)[C@H](CO)O1	-48.1	/	/	/
Cc1ccc(S(=O)(=O)N(C)C[C@H]2Oc3cc(C#Cc4ccncc4)ccc3S(=O)(=O)N([C@H](C)CO)C[C@H]2C)cc1	-44.4	/	/	/
CCn1c2ccccc2c2cc(/C=N/n3c(-c4cc(C)[nH]n4)n[nH]c3=S)ccc21	-40.2	/	/	/
COC(=O)c1cc(S(=O)(=O)N2CCN(c3ccc(C(C)=O)cc3)CC2)c[nH]1	?	-40.4	-54.4	-28.3
COc1cc(CNCCN2CCOCC2)ccc1OCc1ccc(Cl)cc1Cl	-101.4	/	/	/
COc1ccccc1C(NC(C)=O)c1cc(Cl)c2cccnc2c1O (stereo not drawn)	-46.0	/	/	/
CC(C)(C)c1ccc(C(=O)c2c[nH]c(C(=O)NCc3cccnc3)c2)cc1	257.1*	-28.4	/	?
O=C(CC1CC1)N[C@H]1CC[C@H](CCNS(=O)(=O)c2ccc(Cl)cc2)O[C@H]1CO	-53.2	/	/	/
CC1=C(C(=O)OC(C)(C)C)C(c2ccc3ccccc3c2)NC(=O)N1C (stereo not drawn)	-65.5	/	/	/
SMILES	PGC1a acetyl up	Hep G6PC suppr	PCK1 hep suppr	PGC1a hep suppr
O=C(CCc1nc2ccccc2c(=O)[nH]1)Nc1ccc(N2CCCCC2)cc1	100.3*	42.4	/	86.9
O=C(NCc1cccnc1)c1ccc(NC(=O)c2ccc(Br)cc2)cc1	84.2*	368.4	254	116.9
CCOc1ccc(Nc2oc(-c3ccc(Cl)cc3)nc2C#N)cc1	61.9*	-52.8[8 µM]	54.1	20.3
CC(C)Cn1cnc2c(N)nc3ccccc3c21	-42.3	/	/	/
CCn1c(C(C)NC(=O)c2ccccc2C)n[nH]c1=S (stereo not drawn)	-49.8	/	/	/
Cc1cc2c(cc1S(=O)(=O)N1CCc3ccccc31)NC(=O)CO2	?	/	19.3	14.7
COC(=O)C[C@H]1c2cc(C(F)(F)F)ccc2S(=O)(=O)N1Cc1ccc(OC)cc1	105.6*	29.1	69.8	68.0
COc1cc(NC(=S)NN2CCOCC2)cc(OC)c1	-60.6	/	/	/
O=C(CN1CCC(n2cnc3cccnc32)CC1)NCc1cccs1	/	17.4	29.6	37.5
COc1ccc(Cc2nc(-c3ccc(NC(=O)c4cccnc4)cc3)no2)cc1	239.7*	-23.2	-4.36	102.3
Cc1ccc(S(=O)(=O)Nc2ccc3c(c2)C(=O)N([C@H](C)CO)C[C@@H](C)[C@@H](CN(C)C(=O)NC(C)C)OCCCC[C@H](C)O3)cc1	-53.1	/	/	/
CN1CCN(C(=O)C[C@@H]2CC[C@@H]3[C@H](COC[C@H](O)CN3CC3CCCCC3)O2)CC1	-47.1	/	/	/
Cc1ccc(CN(CC(O)COc2cccc3[nH]cc(C)c23)C(C)(C)C)cc1 (stereo not drawn)	89.6*	468.9	301	165.4
CC1CN(c2oc(-c3cccs3)nc2C#N)CC(C)O1 (stereo not drawn)	-48.6	/	/	/
Cc1ccccc1NC(=O)Nc1ccccc1Br	-46.3	/	/	/
Cn1c(C(C#N)C(=O)c2sc3ccccc3c2Cl)nc2ccccc21 (stereo not drawn)	-49.8	/	/	/
O=C(Cc1ccncc1)NCC[C@H]1CC[C@@H](NC(=O)C2CC2)[C@H](CO)O1	-62.4	/	/	/
CCNC(=O)C1(C)CCCN1Cc1ccccc1Cl (stereo not drawn)	-48.6	/	22.1	23.6
